PubChem BioAssay
Values without a mark were called inactive. Results filed as inconclusive are left out. Active and inactive are the calls of the source.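 The calls were made as follows, unless noted: active = cell viability at or below a set limit in both duplicate runs, the limit being the all-compound median minus 4 SD (cut at about 23% in these data, passing the limit was not always enough); inconclusive = no clear call, values can overlap the other calls; inactive = the rest.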

Assays:
[1] = S. cerevisiae growth inhibition in permissive medium (OD615), pilot counter-assay for S. cerevisiae lifespan shortening project, permissive growth control (AID 705;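 active = growth inhibition above 25% in both replicates, a cutoff set 3 SD above the mean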); conditions: OD615, 24 h, at 10 µM, active compounds read high
In short: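 System: S. cerevisiae with engineered DeaD lifespan system / Measured by: absorbance (optical density) at 615 nm / Read-out: reduction in yeast growth (OD615) / Times: 4 h cell pre-growth, 24 h exposure at 30 °C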

[2] = S. cerevisiae growth inhibition in restrictive medium, OD615, pilot screen, restrictive growth control, yeast lifespan reduction project (AID 706;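 active = growth inhibition above a set limit, 3 SD over mean compound inhibition, in both replicates, cut at about 43% in these data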;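 also: modified DeaD lifespan yeast strain shifted to restrictive glucose medium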); conditions: OD615, 48 h, at 10 µM, active compounds read high
In short: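 System: Engineered S. cerevisiae DeaD strain | Buffer or medium: Glucose-based CSMM-D restrictive medium | Schedule: 4 h pre-incubation, 48 h exposure at 30 °C | Technique: Optical density at 615 nm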

[3] = doxorubicin toxicity protection in MRP-1 cells – H69AR cells, CellTiter-Glo, duplicate, MRP-1 activator project, pilot screen (AID 807;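 active = viability increase at or above a cutoff of the median across tested compounds plus 3 SD, cut at about 8.5% in these data, passing the limit was not always enough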;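 also: compound pretreatment 18-22 h then 72 h combined with doxorubicin; 0% = doxorubicin alone and 100% = vehicle without doxorubicin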); conditions: H69AR viability with doxorubicin, CellTiter-Glo luminescence; at 10 µM; active compounds read high
[4] = viability of HCT116 without oncogenic beta-catenin – human colon tumor cells, pilot screen (AID 823); conditions: HCT116 beta-catenin knockout viability, CellTiter-Glo, 60 h; at 10 µM; active compounds read low;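 also: 0% = wells killed by 20 µM Hyamine and 100% = untreated DMSO cell wells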
[5] = viability of PTEN-null HCT116 cells – cell-based, HCT116 clonal line, CellTiter-Glo, pilot screen (AID 824;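 active = viability at or below 27.92% in each of two runs, the all-compound median minus 4 SD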;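 also: 0% = 20 µM Hyamine control and 100% = vehicle cell control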); conditions: HCT116 PTEN-deleted viability, 60 h, at 10 µM, active compounds read low
[6] = RAM pathway blockade in budding yeast – dse1pr::URA3 reporter, 5-FOA selection, pilot screen (AID 869;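 active = inhibition over a set limit, the all-compound mean plus 3 SD, in both replicate runs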;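 also: 0% = DMSO wells with no growth and 100% = 10 µM 1-NA-PP1 with full growth; RAM network block rescues cells from 5-FOA so hits raise OD615 growth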); conditions: S. cerevisiae dse1pr::URA3 5-FOA growth, OD615, 2 d; at 10 µM; active compounds read high; strain carries analog-sensitive mutant Cbk1 kinase
[7] = RAM signaling pathway blockade in yeast – S. cerevisiae, Pdr1DBD-CYC8 efflux-inhibited sensitized strain, primary screen (AID 1298;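 active = RAM network inhibition above 8.4% in each of two replicates, 3 SD over the compound average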;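 also: 0% = DMSO untreated cells without growth and 100% = 10 µM 1-NA-PP1 full growth; higher means more yeast growth rescued from 5-FOA killing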); conditions: S. cerevisiae cbk1-as DSE1-URA3 strain, 5-FOA growth OD615, 2 d; at 50 µM; active compounds read high

Structure (SMILES) | growth inhibition [1] | growth inhibition [2] | viability increase [3] | viability [4] | viability [5] | inhibition [6] | RAM network inhibition [7]
CCOCCn1c(SCc2ccc(F)cc2)nc2c1c(=O)[nH]c(=O)n2C | -4.31% | 5.57% | -2.04% | 99% | 94.3% | -0.925% | -0.32%
CCN(CCNC(=O)Cn1c(=O)sc2ccccc21)c1ccccc1 | -10.6% | 2.42% | -3.76% | 92.2% | 84.9% | 1.57% | 2.04%
CCC(C)NC(=O)CS(=O)Cc1nc(-c2cccc(C)c2)oc1C (configuration not stated) | -12.9% | -5.66% | -1.72% | 99.4% | 88.2% | 1.52% | 4.65%
COCCOC(=O)C1=C(C)NC2=C(C(=O)CCC2)C1c1cc2c(cc1Br)OCO2 (configuration not stated) | -18.1% | -17% | -0.03% | 92.4% | 102% | 1.16% | 5.69%
O=C(Nc1ccc(Cl)c(Cl)c1)c1ccncc1 | -19.8% | -34.8% | -1.27% | 101% | 90.6% | 0.83% | 2.47%
CC1CN(S(=O)(=O)c2ccc(C(=O)Nc3nnc(-c4ccc5c(c4)CCCC5)o3)cc2)CC(C)O1 (configuration not stated) | -19.1% | 1.69% | -5.17% | 21.1% (active) | 19.7% (active) | 1.67% | 5.1%
CCn1c(SCC(=O)N2CCOCC2)nc(O)cc1=O | -6.62% | -12.7% | -0.84% | 105% | 103% | 2.59% | 1.54%
CN1CCc2c(sc3c2C(=O)NC(c2ccc(-c4cccc(Cl)c4)o2)N3)C1 (configuration not stated) | 5% | 3.19% | -1.49% | 97.6% | 87.7% | 1.89% | 2.2%
COc1cccc(-n2c(Cc3cc(=O)[nH]c(=O)[nH]3)nnc2SC(C)C)c1 | -12.3% | 8.2% | -0.34% | 103% | 100% | 1.71% | 3.35%
O=C(Nc1nnc(-c2ccc(Cl)cc2)o1)c1ccccc1Br | 0.92% | 20.1% | -3.81% | 68.8% | 60.9% | 0.69% | 1.62%
Cc1cc(Oc2ccccc2)nc2ccc(O)cc12 | -1.63% | 3.26% | -5.89% | 89.9% | 80.2% | 1.14% | -0.04%
Cc1ccc(-c2nc(C#N)c(N3CCCCC3)o2)cc1 | -4.44% | -6.95% | -1.61% | 98% | 78.1% | 1.51% | 3.37%
CC(=N)C1=C(O)CC(C)(C)CC1=O | -7.31% | -1.06% | 0.77% | 94.9% | 105% | 1.49% | 2.39%
Cc1ccc(C(=O)N2CCN(c3ccccc3)CC2)cc1C | 3.37% | 8.08% | 0.84% | 101% | 97.7% | 0.13% | 2.03%
O=C(CSc1ccc2nnc(-c3cccnc3)n2n1)N1CCc2ccccc21 | -5.28% | 4.37% | -3.19% | 103% | 94.1% | 0.845% | 4.57%
C=CCn1c(=O)c2c(nc3n2CC(C)CN3c2cccc(OC)c2)n(C)c1=O (configuration not stated) | -16.1% | -8.79% | -3.27% | 97.7% | 98.8% | 1.56% | 5.52%
Cc1cc(=O)[nH]c(SCC(=O)NCCOc2ccccc2)n1 | -2.17% | -1.72% | -0.09% | 102% | 98.8% | 1.02% | 1.13%
O=C(CN1C(=O)CSc2ncccc21)NCCN1CCOCC1 | 0.545% | -1.25% | -0.4% | 106% | 99.7% | 2.09% | 3.41%

Structure (SMILES) | growth inhibition [1] | growth inhibition [2] | viability increase [3] | viability [4] | viability [5] | inhibition [6] | RAM network inhibition [7]
Cc1ccc(C)c(NC(=O)C2CC=CCC2C(=O)O)c1 (configuration not stated) | 3.24% | 5.03% | -0.5% | 101% | 104% | 1.96% | 4.68%
Cc1noc(C)c1S(=O)(=O)NC1CCN(Cc2ccccc2)CC1 | -12.1% | -2.23% | -0.68% | 95.8% | 94.1% | 3.14% | 4.49%
Cn1c(=O)c2cc(S(=O)(=O)NC(Cc3ccccc3)C(=O)NCc3ccco3)ccc2n(C)c1=O (configuration not stated) | -16.4% | -11.4% | -4.79% | 101% | 92% | 2.81% | 4.39%
COc1cc(-c2nnc(COc3ccc4cc(Br)ccc4c3)o2)cc(OC)c1OC | -10.6% | -8.51% | 0.27% | 62.9% | 46.7% | 0.505% | 3.67%
C=CCOC(=O)C1=C(C)N(C)C(=O)NC1c1cc2c(cc1Br)OCO2 (configuration not stated) | 0.155% | -0.035% | -1.27% | 88.1% | 91.8% | 1.38% | 5.32%
COc1ccc2c(c1)OC1(C)CC2C(C(=O)c2ccccc2OC)C(=O)N1 (configuration not stated) | -18.1% | -9.23% | -4.56% | 80.4% | 67% | -0.025% | 1.48%
COCCn1c(SCC(=O)N2CCN(c3ccccc3)CC2)nc2c(c1=O)SC(C)C2 (configuration not stated) | 10.7% | 10.7% | -3.54% | 103% | 92.9% | 1.65% | 2.75%
COc1ccc(N2CCN(C(=O)C34CCC(C)(C(=O)C3)C4(C)C)CC2)cc1 (configuration not stated) | -1.5% | 0.815% | -0.51% | 88% | 91.8% | 1.86% | -0.21%
Cc1ccnc(SCCn2c(N3CCC(C)CC3)nc3c2c(=O)[nH]c(=O)n3C)n1 | -10.1% | -6.83% | -2.18% | 106% | 100% | 0.24% | -1.36%
Cc1ccc(N2C(=O)c3ccc(C(=O)N4CCN(c5ccccc5F)CC4)cc3C2=O)cc1 | -4.5% | -2.21% | -1.97% | 90.5% | 90% | 1.33% | 4.71%
Cc1ccc2nc(-c3ccccc3)cc(C(=O)O)c2c1 | -9.89% | 8.96% | -2.12% | 95.3% | 87.8% | 1.46% | 3.9%
Cc1nc2ccc(NC(=O)c3ccc(Cl)s3)cc2s1 | -7.99% | -7.74% | -3.83% | 106% | 97.1% | 1.84% | 4.46%
CC(=O)NCCc1ccc(S(=O)(=O)N2CCCC2)cc1 | -6.14% | 1.21% | 0.04% | 96.2% | 96% | 3.39% | 3.82%
CC(C)N1C(=O)CCC1C(=O)N1CCN(c2ccccn2)CC1 (configuration not stated) | -11.9% | -15.7% | 0.54% | 107% | 103% | 0.845% | 1.45%
Cn1c(=NC(=O)C2CC2)sc2cc(F)cc(F)c21 | -0.79% | 8.89% | -4.58% | 91.3% | 92.6% | 1.81% | 7.52%
COc1c(Cl)cc(-c2noc(C)c2C(=O)NC(C)C)cc1Cl | -17.1% | -15.9% | 0.34% | 98.1% | 96.4% | 1.33% | 2.37%
COc1cccc(C(c2sc3ncnn3c2O)N2CCN(C(=O)c3ccco3)CC2)c1 (configuration not stated) | -11.1% | -5.93% | 0.76% | 104% | 101% | 0.91% | 2.1%
C=CCN1C(=O)c2oc3ccccc3c(=O)c2C1c1ccc(O)c(OC)c1 (configuration not stated) | 3.61% | 3.18% | -2.61% | 101% | 95.4% | 2.72% | 5.67%
